This excerpt belongs to a sample that is enriched for hits.
HUVEC prolif 384 – inhibitors of human endothelial cell proliferation. viability, % at 10 µM (by protocol). HUVEC proliferation, CellTiter-Glo luminescence, 72 h; active compounds read low. 1.1% of 86,000 active;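 active = viability at or below 30%; inactive = viability above 30%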;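 note: 100% = median luminescence of DMSO-only cell control wells on each plate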
PTEN del growth – suppresses growth of cells with PTEN deletion; 1.2% of 140,000 active; viability, % at 10 µM; HCT116 PTEN-null viability, CellTiter-Glo, 60 h; active compounds read low; AID 827;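 active = viability at or below a set limit, 4 SD under the median of all tested compounds, cut at about 3.7% in these data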;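 note: PTEN knockout HCT116 line with beta catenin targeted HCT116 as companion control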
H69AR inhibit – blocks growth of human H69AR lung tumor cells; H69AR lung tumor viability, ATP luminescence, 72 h; active compounds read low; viability, % at 10 µM; 6% of 85,000 active; AID 598;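 active = viability at or below 40%; inactive = viability above 40%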;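 note: multidrug resistant small cell line overexpressing MRP-1 efflux transporter; 100% = mean luminescence of untreated control wells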
Fibroblast inh – blocks proliferation of human lung fibroblasts | LL 47 human lung fibroblast viability, ATP luminescence; active compounds read low | viability, % at 10 µM | 1.1% of 85,000 active;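 active = viability at or below 50% in the single dose screen; inactive = viability above 50%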;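 note: compound exposure lasted 72 h before the ATP readout; 100% = median luminescence of untreated cell-only wells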
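test system = LL 47 human lung fibroblasts | amount = 1,150 fibroblasts seeded per well | medium = 15% FBS in IMEM | times = overnight cell rest, 72 h compound treatment at 37 °C | measured by = CellTiter-Glo luminescence measuring cellular ATP | read-out = viability percentage against median untreated-cell control | benchmarks = cell-only wells, no compound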
bCat KO growth – beta-catenin-lacking colon tumor cell growth suppression; AID 818; HCT116 beta-catenin knockout viability, CellTiter-Glo, 60 h; active compounds read low; 1.5% of 140,000 active; viability, % at 10 µM;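 active = viability at or under a set limit, the compound median less 4 SD, cut at about 6% in these data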;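 note: 0% = Hyamine 1622 control at 20 µM and 100% = untreated cell control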
PTK2B oligo ant – blocks oligomerization of human Pyk2 in cells; z-score (the deposit names both 25 µM and 10 µM); AID 1347419; Q293 cells, Pyk2 FERM NanoBiT luminescence; active compounds read low; 0.83% of 99,000 active; Q14289;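 active = Z-score of -3 or lower, scaled per plate to the spread of control and sample wells; inactive = z-score above -3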;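 note: negative z-score means lost luminescence so less FERM oligomerization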
Target sequence (Q14289 whole entry, looked up): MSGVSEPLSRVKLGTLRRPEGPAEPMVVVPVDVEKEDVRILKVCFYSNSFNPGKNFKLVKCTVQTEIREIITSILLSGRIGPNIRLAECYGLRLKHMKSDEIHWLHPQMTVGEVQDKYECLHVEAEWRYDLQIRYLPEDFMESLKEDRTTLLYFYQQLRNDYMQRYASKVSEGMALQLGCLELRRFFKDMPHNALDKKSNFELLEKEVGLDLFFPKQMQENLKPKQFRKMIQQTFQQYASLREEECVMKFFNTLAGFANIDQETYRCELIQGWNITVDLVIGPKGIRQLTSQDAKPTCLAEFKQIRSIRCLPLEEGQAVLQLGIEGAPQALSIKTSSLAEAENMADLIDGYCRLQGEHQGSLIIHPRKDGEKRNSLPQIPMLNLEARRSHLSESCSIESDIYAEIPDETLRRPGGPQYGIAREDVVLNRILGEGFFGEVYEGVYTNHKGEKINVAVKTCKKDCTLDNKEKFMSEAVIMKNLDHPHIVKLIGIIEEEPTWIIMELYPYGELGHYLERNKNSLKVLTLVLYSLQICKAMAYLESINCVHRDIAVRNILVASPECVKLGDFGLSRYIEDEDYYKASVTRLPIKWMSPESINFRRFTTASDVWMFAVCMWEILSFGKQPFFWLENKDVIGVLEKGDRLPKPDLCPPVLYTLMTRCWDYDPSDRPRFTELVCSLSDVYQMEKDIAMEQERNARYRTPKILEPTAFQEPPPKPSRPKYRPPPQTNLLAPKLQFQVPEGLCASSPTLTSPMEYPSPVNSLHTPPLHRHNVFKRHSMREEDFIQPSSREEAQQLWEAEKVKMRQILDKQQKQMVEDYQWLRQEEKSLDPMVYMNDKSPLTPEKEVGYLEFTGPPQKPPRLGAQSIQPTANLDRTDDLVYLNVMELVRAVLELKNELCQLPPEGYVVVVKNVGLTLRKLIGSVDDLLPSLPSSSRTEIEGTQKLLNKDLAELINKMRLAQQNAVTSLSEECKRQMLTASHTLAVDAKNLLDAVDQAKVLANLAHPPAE
Active calls of the source: *; . = not tested or not shown.

SMILES | HUVEC prolif 384 | PTEN del growth | H69AR inhibit | Fibroblast inh | bCat KO growth | PTK2B oligo ant
CCOc1ccc(S(=O)(=O)N2CCc3ccccc3C2)cc1 | 107 | 101 | 86 | 102 | 96 | -0.7
O=C(O)/C=C/c1ccc2c(-c3ccccc3)onc2c1 | . | 107 | . | . | 108 | .
Cc1cc(C)c2c(n1)nn1c(N3CCN(c4ccccc4C)CC3)cc(C)nc21 | 66 | . | 37* | 92 | . | -1
O=C(N/N=C/c1ccc([N+](=O)[O-])o1)c1cc(-c2cccc(Br)c2)nc2ccccc12 | . | 1.7* | . | . | 1.8* | -1.5
CC(C)Cn1cc(C(=O)N2CCN(c3ccccn3)CC2)c2c3ccccc3n(C)c2c1=O | 70 | 59 | 38* | 93 | 51 | -0.29
CCc1c(C)c(C#N)c2nc3ccccc3n2c1N(C)C | 92 | 98 | 53 | 89 | 90 | 0.77
Cc1cccc(NC(=O)c2ccc([N+](=O)[O-])s2)c1C | . | 2.2* | . | . | 2.9* | .
COc1ccc2c(Cl)c(C(=O)N/N=C/c3ccc4c(c3)OCO4)sc2c1 | . | 11 | . | . | 56 | -0.18
COc1cccc(N=Nc2c(N)[nH]n3c(=O)cc(-c4ccccc4)nc23)c1 | . | 12 | . | . | 3.1* | -3.6*
CCC(C)[C@H](NC(=O)NC(C)C)C(=O)O (some centres not stated) | . | 94 | . | . | 99 | 0.49
O=C1NC(=O)C(CC(=O)N(Cc2cccs2)C2(C(=O)NC3CCCC3)CCCCC2)N1 (configuration not stated) | . | 99 | . | . | 91 | .
N#Cc1nc(-c2ccco2)oc1N1CCC(Cc2ccccc2)CC1 | 104 | 80 | 99 | 105 | 84 | 1.2
COc1cccc(CN2C(=O)c3cccc(N)c3C2=O)c1 | . | 99 | . | . | 100 | -1
CC(C)(C)C(=O)Cn1c(=N)n(Cc2ccccc2)c2ccccc21 | 113 | 79 | 38* | 91 | 83 | 0.09
CC(NC(=O)c1ccco1)c1cccc2ccccc12 (configuration not stated) | 90 | 102 | 88 | 98 | 100 | -0.55
CCSc1ncnc2c1oc1ccccc12 | 94 | 108 | 87 | 99 | 107 | -0.19
CN1CCN(NC(=O)c2cccc(Br)c2)CC1 | . | 96 | . | . | 91 | -0.71
COc1ccc(OC)c(C2=Nn3c(nnc3-c3cc(OC)c(OC)c(OC)c3)SC2)c1 | 68 | 59 | 58 | 79 | 67 | -3.1*
COC(=O)c1[nH]c2cccc(OC)c2c1NC(=O)C(C)N1CCC(C)CC1 (configuration not stated) | 99 | 79 | 88 | 100 | 77 | .
Cc1ccc(S(=O)(=O)N2CCC(=O)N(C(COCc3ccc(Cl)cc3)Cc3ccccc3)CC2)cc1 (configuration not stated) | . | 75 | . | . | 70 | .
Cc1ccc(-c2noc(CSc3nnc(Cc4ccccc4)n3-c3cccc(C)c3)n2)cc1 | 89 | 66 | 20* | 104 | 66 | 0.92
Cc1nn(-c2ccccc2)c2c1C1(C(=O)N(C)c3ccccc31)C(C#N)=C(N)O2 (configuration not stated) | 90 | 44 | 42 | 93 | 27 | -1.4
COc1ccc(-c2cc(C(=O)Nc3c(C)nn(Cc4ccccc4Cl)c3C)no2)cc1 | 88 | 65 | 33* | 90 | 62 | 0.72
Cc1ccc(OCC(=O)N(Cc2ccccc2)C(C)C)c([N+](=O)[O-])n1 | . | 93 | . | . | 93 | .
Cc1cc(C(=O)CN2C(=O)NC(C)(c3cccc(Br)c3)C2=O)c(C)n1Cc1ccco1 (configuration not stated) | 79 | 3.4* | 87 | 87 | 1.8* | 1.1
SMILES | HUVEC prolif 384 | PTEN del growth | H69AR inhibit | Fibroblast inh | bCat KO growth | PTK2B oligo ant
COC(=O)c1ccccc1NC1=C/C(=N\S(=O)(=O)c2cccs2)c2ccccc2C1=O | 4.0* | 1.7* | 23* | 5.7* | 1.8* | -5*
COc1ccc(OC)c(C(C)NC(=O)c2ccco2)c1 (configuration not stated) | 85 | 58 | 22* | 100 | 54 | -0.95
Cc1c(-c2nc(N)nc(Nc3ccc(F)cc3)n2)oc2ccccc12 | 59 | 86 | 21* | 81 | 85 | -1.6
COc1ccc(C2C(C#N)=C(N)Oc3cc(O)ccc32)cc1OC (configuration not stated) | 92 | 93 | 85 | 103 | 95 | -0.51
Cc1ccc2oc(C(Cl)(Cl)Cl)cc(=O)c2c1 | . | 25 | . | . | 25 | 0.35
O=C(N/N=C/c1ccccc1F)c1ccc(COc2ccccc2Cl)o1 | . | 103 | . | . | 94 | -0.21
Fc1ccc(C(CCCn2nnc(-c3cccnc3)n2)c2ccc(F)cc2)cc1 | 73 | 39 | 84 | 104 | 48 | -3.7*
CCOC(=O)N1CCN(C(=O)c2ccc3c(=O)n(Cc4ccc(Cl)cc4)c(=S)[nH]c3c2)CC1 | 53 | 64 | 13* | 93 | 68 | -0.07
CCOC(=O)c1c(NC(=O)CSc2nc3c(c(=O)n(C)c(=O)n3C)n2CC)sc(C)c1C | 53 | . | 4.0* | 88 | . | 0.74
Cc1cccc(-c2nc(CN3CCCC(C(=O)NC4CCC(C)CC4)C3)c(C)o2)c1 (configuration not stated) | 12* | 23 | 65 | 99 | 20 | -0.64
COc1ccc(N(C(=O)Cc2cccs2)C(C(=O)NC2CCCCC2)c2cccn2C)cc1OC (configuration not stated) | 92 | 81 | 76 | 95 | 94 | -0.23
COc1ccc(N2CCN(c3oc(Cc4ccccc4)nc3C#N)CC2)cc1 | 82 | 60 | 35* | 96 | 64 | -0.94
CCCCCCOC(=O)C(C#N)c1nc2ccccc2nc1N1CCOCC1 (configuration not stated) | 82 | 86 | 82 | 91 | 83 | -2.1
Cn1c(C(=O)Nc2ccc3c(c2)OCCO3)cc2sccc21 | 75 | 69 | 83 | 89 | 74 | -1.8
Cc1ccc2c(c1)c1cccc3c1n2CCN3CCC(N)=O | 21* | 61 | 95 | 86 | 73 | -0.28
Cc1nc2cc(N3CCCCC3)c(NC(=O)c3ccncc3)cc2c(=O)n1Cc1ccccc1 | . | 4 | . | . | 4.4* | 0.12
CC(=O)NC(c1cccc([N+](=O)[O-])c1)c1c(OC(C)=O)ccc2ccccc12 (configuration not stated) | 97 | 89 | 95 | 96 | 97 | -1.9
CCCCN(CCCC)CCNC(=O)CNC(=O)c1cccs1 | 101 | 82 | 86 | 95 | 92 | 0.67
C=CCn1c(=O)[nH]c2cc(C(=O)N3CCN(c4cc(C)ccc4C)CC3)ccc2c1=O | 58 | 65 | 25* | 89 | 63 | -2.3
CCOC(=O)Cc1cc(=O)n2[nH]c(C)c(-c3ccc(Cl)cc3)c2n1 | 46 | 29 | 16* | 69 | 31 | -1

High-throughput results as filed in PubChem BioAssay.
